Converted amounts (≈) assume the structure as drawn.
Assays:
[1] = test system: MRSA1 (methicillin resistant S. aureus); test: Minimum bactericidal concentration; type: cell-based; settings: MRSA; >4 = bacteriostatic
[2] = test system: MRSA1 (methicillin resistant S. aureus); test: Minimal inhibitory concentration; type: cell-based; settings: for SI (selectivity index, CC50/MIC): MRSA1 vs VERO cells
Summary of the method: (§1)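 Broth microdilution against MDR clinical isolates: 80 μl Mueller–Hinton broth plus 20 μl tween 80 received 100 μl test compound, then two-fold serial dilution. Each well was inoculated with 100 μl of 0.5 McFarland suspension ([…]) and incubated covered at 35 ± 2 °C for 24 h. MIC is the lowest concentration inhibiting growth.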

[3] = test system: MRSA1 (methicillin resistant S. aureus); test: Zone of inhibition against MDR clinical isolate; type: cell-based; settings: Staphylococcus aureus, read-out: Diameter of zone inhibition
[4] = test system: P. phaseolicola (GSPB 2828); test: Agar diffusion method, zone of inhibition; type: cell-based, Pseudomonas phaseolicola; settings: Pseudomonas, 24 h, read-out: Diameter of zone inhibition
Summary of the method: (§2)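 Bacterial strains were tested by agar diffusion on nutrient agar (peptone 5 and meat extract 3 g L⁻¹ in distilled water, pH 7.0, 2% agar, autoclaved 121 °C for 20 min). Each test compound (1 mg) was dissolved in 1 mL DMSO and made up to 10 mL with sterile water (100 μg mL⁻¹ stock). The solution was placed in the agar, and inhibition zones were measured after 24 h incubation. Values are the mean of triplicate readings.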

P. fluorescens (S 97) = test: Agar diffusion method, zone of inhibition; type: cell-based, Pseudomonas fluorescens; settings: Pseudomonas fluorescens, 24 h, read-out: Diameter of zone inhibition
Summary of the method: as §2

C. albicans = test: Agar diffusion method, zone of inhibition; type: cell-based, Candida albicans; settings: Candida albicans, 24 h, read-out: Diameter of zone inhibition
Summary of the method: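 For agar diffusion against C. albicans, each test compound (1 mg) was dissolved in 1 mL DMSO and diluted to 10 mL with sterile water (100 μg mL⁻¹ stock). The solution was placed in the agar, and the inhibition zone diameter was read after 24 h. Values are the average of triplicate readings.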

[5] = test system: K. pneumoniae (MDR clinical isolate); test: Zone of inhibition against MDR clinical isolate; type: cell-based; settings: Klebsiella pneumoniae, read-out: Diameter of zone inhibition
Gram-positive bacteria = test: Agar diffusion method; type: cell-based, S. aureus (ATCC 25923) and S. pyogenes (ATCC 19615); settings: summary of Table 1
Summary of the method: as §2

Gram-negative bacteria = test: Agar diffusion method; type: cell-based, P. phaseolicola (GSPB 2828) and P. fluorescens (S 97); settings: summary of Table 1
Summary of the method: as §2

S. pyogenes (ATCC 19615) = test: Agar diffusion method, zone of inhibition; type: cell-based, Streptococcus pyogenes; settings: Streptococcus pyogenes, ATCC19615, 24 h, read-out: Diameter of zone inhibition
S. aureus (ATCC 25923) = test: Agar diffusion method, zone of inhibition; type: cell-based, Staphylococcus aureus; settings: Staphylococcus aureus, ATCC25923, 24 h, read-out: Diameter of zone inhibition
Summary of the method: as §2

[6] = test system: K. pneumoniae (MDR clinical isolate); test: Minimal inhibitory concentration; type: cell-based; settings: for SI (selectivity index, CC50/MIC): K. pneumoniae vs VERO cells; for MIC: K. pneumoniae, Table 4
Summary of the method: as §1

| Structure (SMILES) | SI (selectivity index, CC50/MIC) [2] | MIC ([2]; Staphylococcus aureus) [µg/mL] | zone of inhibition at 15 µg/mL [3] [mm] | zone of inhibition at 10 µg/mL [4] [mm] | zone of inhibition at 10 µg/mL (P. fluorescens (S 97)) [mm] | zone of inhibition at 15 µg/mL (P. fluorescens (S 97)) [mm] | zone of inhibition at 10 µg/mL (C. albicans) [mm] | zone of inhibition at 15 µg/mL (C. albicans) [mm] | zone of inhibition at 15 µg/mL [5] [mm] | Activity against Gram-positive bacteria (Gram-positive bacteria) | Activity against Gram-negative bacteria (Gram-negative bacteria) | zone of inhibition at 15 µg/mL (S. pyogenes (ATCC 19615)) [mm] | zone of inhibition at 10 µg/mL (S. aureus (ATCC 25923)) [mm] | zone of inhibition at 15 µg/mL (S. aureus (ATCC 25923)) [mm] | SI (selectivity index, CC50/MIC) [6] | MIC [6] [µg/mL] | zone of inhibition at 10 µg/mL (S. pyogenes (ATCC 19615)) [mm] | zone of inhibition at 15 µg/mL [4] [mm] | MIC ([2]; MRSA1, Table 4) [µg/mL] | other results |
| --- | --- | --- | --- | --- | --- | --- | --- | --- | --- | --- | --- | --- | --- | --- | --- | --- | --- | --- | --- | --- |
| CCOC(=O)C1=C(C)N2NC(c3ccccc3O)N(C(Cc3c[nH]c4ccccc34)C(=O)O)C2=NC1c1ccc(Cl)cc1 (centres unmarked) [Compound 3c, 2-(5-(4-Chlorophenyl)-6-(ethoxycarbonyl)-2-(2-hydroxyphenyl)-7-methyl-1,2-dihydro-[1,2,4]triazolo[1,5-a]pyrimidin-3(5H)-yl)-3-(1H-indol-3-yl)propanoic acid] | 20 | 12.5 (≈ 20.8 µM) | 24 | 10 | 8 | 23 | 6 | 7 | 9 | active | – | – | – | – | – | – | – | – | – | MIC index (MBC/MIC) [1]: > 4; Activity against methicillin resistant S. aureus ([2]; MDR clinical isolate, Table 2): remarkable activity; MIC ([2]; MRSA1, Table 3): 12.5 µg/mL (≈ 20.8 µM) |
| CC(C(=O)O)N1c2nc(-c3ccc(Cl)cc3)c(C#N)c(=O)n2NC1(C)c1ccccc1O (centres unmarked) [Compound 9b, 2-(5-(4-Chlorophenyl)-6-cyano-2-(2-hydroxyphenyl)-2-methyl-7-oxo-1,2-dihydro-[1,2,4]triazolo[1,5-a]pyrimidin-3(7H)-yl)propanoic acid] | – | – | 7 | 19 | – | 28 | 6 | 8 | 29 | – | active | 25 | 15 | 26 | 10 | 25 (≈ 55.3 µM) | – | – | – | – |
| CC(C(=O)O)N1c2nc(-c3ccc(Cl)cc3)c(C#N)c(=O)n2NC1c1ccccc1O (centres unmarked) [Compound 9a, 2-(5-(4-Chlorophenyl)-6-cyano-2-(2-hydroxyphenyl)-7-oxo-1,2-dihydro-[1,2,4]triazolo[1,5-a]pyrimidin-3(7H)-yl)propanoic acid] | – | – | 5 | – | – | 30 | 6 | 9 | 27 | – | active | 27 | – | 26 | 20 | 25 (≈ 57.1 µM) | 12 | 30 | – | – |
| N#Cc1c(-c2ccc(Cl)cc2)nc2n(c1=O)NC(c1ccccc1O)N2C(Cc1c[nH]c2ccccc12)C(=O)O (centres unmarked) [Compound 9c, 2-(5-(4-Chlorophenyl)-6-cyano-2-(2-hydroxyphenyl)-7-oxo-1,2-dihydro-[1,2,4]triazolo[1,5-a]pyrimidin-3(7H)-yl)-3-(1H-indol-3-yl)propanoic acid] | 10 | 25 (≈ 45.2 µM) | 27 | 10 | 11 | 20 | 9 | 11 | 13 | active | – | – | – | – | – | – | 19 | 22 | 25 (≈ 45.2 µM) | – |
| CC(=O)C1=C(C)N2NC(C)(c3ccccc3O)N(C(Cc3c[nH]c4ccccc34)C(=O)O)C2=NC1c1ccc(Cl)cc1 (centres unmarked) [Compound 2d, 2-(6-Acetyl-5-(4-chlorophenyl)-2-(2-hydroxyphenyl)-2,7-dimethyl-1,2-dihydro-[1,2,4]triazolo[1,5-a]pyrimidin-3(5H)-yl)-3-(1H-indol-3-yl)propanoic acid] | 20 | 25 (≈ 42.8 µM) | 28 | 12 | – | – | 9 | 12 | 6 | active | – | – | 20 | – | – | – | 20 | 22 | 25 (≈ 42.8 µM) | – |

Reference: article PMC8693849 (RSC Advances, 2021)
